Source: ChEMBL document CHEMBL1144695, “Synthesis and evaluation of novel polyaminocarboxylate-based antitumor agents” (J Med Chem, 2008)

Tests used:
MRC5 = assay: Induction of proliferation in human MRC5 cells; type: functional; parameters: unit: fraction of untreated control
Method in brief: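 Normal MRC-5 lung fibroblasts were grown in EMEM with 10% FBS, seeded at 5000 cells/well and allowed 24 h to attach. Chelators at 50 µM were given for 72 h at 37 °C in 5% CO2. Read-out was MTS/PMS for 3 h, with absorbance at 490 nm expressed as a fraction of untreated solvent controls. Runs were at least triplicate.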

HeLa = assay: Cytotoxicity against human HeLa cells after 72 hrs by MTS assay; type: functional, cell-based
Method in brief: (§1)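 Cells attached 24 h before dosing: HeLa at 2000 cells/well in MEM with 10% FBS, and HT29 at 5000 cells/well in RPMI-1640 with 10% FBS. At least five serial dilutions were added for 72 h at 37 °C in 5% CO2. MTS/PMS was then added for 3 h and absorbance read at 490 nm, relative to untreated solvent controls. Runs were at least triplicate, and IC50 came from nonlinear regression.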

HT-29 = assay: Cytotoxicity against human HT29 cells after 72 hrs by MTS assay; type: functional, cell-based; details: HT-29, 72 h; method in brief: as §1

O=C(O)CNC(Cc1ccc([N+](=O)[O-])cc1)CN1CCN(CC(=O)O)CCN(CC(=O)O)CC1 (stereo unspecified)
Activity (MRC5): 2 | IC50 (HeLa): 7.1 µM | IC50 (HT-29): 5 µM

O=C(O)CNC(Cc1ccc(Nc2ccc([N+](=O)[O-])c3nonc23)cc1)CN1CCN(CC(=O)O)CCN(CC(=O)O)CC1 (stereo unspecified)
Activity (MRC5): 2

O=C(O)CNCCN1CCN(CC(=O)O)CCN(CC(=O)O)CC1
Activity (MRC5): 2 | IC50 (HeLa): 5.7 µM | IC50 (HT-29): 4.7 µM

O=C(O)CN1CCN(CC(=O)O)CCN(CC(Cc2ccc([N+](=O)[O-])cc2)N(CC(=O)O)CC(=O)O)CC1 (stereo unspecified)
IC50 (HeLa): > 100 µM | IC50 (HT-29): 45.7 µM

O=C(O)CN1CCN(CCN(CC(=O)O)Cc2ccc([N+](=O)[O-])cc2)CCN(CC(=O)O)CC1
Activity (MRC5): 2 | IC50 (HeLa): 8.4 µM | IC50 (HT-29): 6.8 µM

O=C(O)CN1CCN(CCN(CC(=O)O)CC(=O)O)CCN(CC(=O)O)CC1
Activity (MRC5): 2 | IC50 (HT-29): 7.3 µM

O=C(O)CN1CCN(CCN(CC(=O)O)Cc2ccccc2)CCN(CC(=O)O)CC1
Activity (MRC5): 2 | IC50 (HeLa): 4.4 µM | IC50 (HT-29): 2.6 µM

CC(=O)N(O)CCCCCNC(=O)CCC(=O)N(O)CCCCCNC(=O)CCC(=O)N(O)CCCCCN [DEFEROXAMINE]
IC50 (HeLa): > 50 µM | IC50 (HT-29): 36.1 µM

O=C(O)CN(CCN(CC(=O)O)CC(=O)O)CCN(CC(=O)O)CC(=O)O [PENTETIC ACID]
IC50 (HeLa): 264 µM | IC50 (HT-29): 39.1 µM
